The list is not random: actives were taken first. Their share in the collection is about 3.9%.
AHR activator: activators of human aryl hydrocarbon receptor; P35869; AHR-responsive luciferase reporter cells, luminescence; activation, % at 5 µM; 2.5% of 320,000 active; in the data active = activation above about 47%
Target sequence (P35869 whole entry, looked up): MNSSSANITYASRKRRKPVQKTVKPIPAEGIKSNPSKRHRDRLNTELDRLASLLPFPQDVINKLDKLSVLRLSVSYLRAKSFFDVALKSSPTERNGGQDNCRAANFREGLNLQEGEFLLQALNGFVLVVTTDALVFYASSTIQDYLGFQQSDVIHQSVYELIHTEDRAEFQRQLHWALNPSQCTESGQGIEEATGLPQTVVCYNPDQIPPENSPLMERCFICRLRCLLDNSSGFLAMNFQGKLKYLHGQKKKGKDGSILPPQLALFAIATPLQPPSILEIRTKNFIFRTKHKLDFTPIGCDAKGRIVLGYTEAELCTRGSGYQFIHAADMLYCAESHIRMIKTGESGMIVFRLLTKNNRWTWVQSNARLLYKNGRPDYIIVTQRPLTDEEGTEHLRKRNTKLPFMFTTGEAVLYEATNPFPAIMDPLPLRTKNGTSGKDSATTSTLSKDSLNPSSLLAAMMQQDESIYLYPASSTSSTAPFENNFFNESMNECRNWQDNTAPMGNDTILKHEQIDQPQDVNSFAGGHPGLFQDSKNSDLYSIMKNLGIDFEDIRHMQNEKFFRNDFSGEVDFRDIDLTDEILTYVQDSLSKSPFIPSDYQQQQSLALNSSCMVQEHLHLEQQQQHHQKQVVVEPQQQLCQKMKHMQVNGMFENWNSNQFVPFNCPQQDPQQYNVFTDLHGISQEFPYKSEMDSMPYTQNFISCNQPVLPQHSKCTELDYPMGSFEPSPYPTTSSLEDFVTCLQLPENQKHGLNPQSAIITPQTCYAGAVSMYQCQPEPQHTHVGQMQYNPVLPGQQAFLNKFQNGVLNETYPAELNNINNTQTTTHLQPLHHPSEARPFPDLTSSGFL
ABCB6 inh 2: blocks the human ABCB6 transporter | K562-ABCB6 porphyrin accumulation, flow cytometry, 1 h; stronger effect = lower value | fluorescence ratio to DMSO, % at 10 µM | 0.19% of 360,000 active;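 active = fluorescence ratio to DMSO below 75%, the collection mean minus 3 SD; inconclusive = too few cells collected in the well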;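 also: signal is porphyrin accumulated inside mitochondria; lower ratio means ABCB6 inhibition with less porphyrin fluorescence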
SR-BI DiI-HDL act: SR-BI HDL lipid transfer activation; activation, % at 12.5 µM; AID 504775; 0.096% of 320,000 active; CHO ldlA[mSR-BI] cells, DiI-HDL uptake fluorescence, 3 h; 100 = double the neutral-control signal;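 active = mean replicate activation of at least 60% and every replicate at or above 60%; inconclusive = mean or all-replicate condition met, but not both; inactive = mean below 60% and not all replicates reaching 60%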
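material = CHO ldlA[mSR-BI] cells | medium = Ham's F12 with 0.5% BSA, HEPES 25 mM, pH 7.4 | reagent = fluorescent DiI-HDL, 10 µg/mL final | compound dosing = single-point compound dose | incubation = 3 h, 37 °C | measured by = bottom-read fluorescence, 550/595 nm | measure = HDL uptake via cellular fluorescence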
GAA850 FXN act: increases GAA850 frataxin promoter reporter activity | 0.56% of 360,000 active | AID 540364 | HEK293 lucGAA850 FXN promoter luciferase reporter, 24 h; percent of 10 µM SAHA response | activation, % at 6 µM;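 active = activation above the average of all compounds screened plus 3 SD, cutoff fixed separately per campaign, cut at about 7.5% in these data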
SR-BI DiI inh: mouse SR-BI HDL lipid transfer inhibition | ldlA[mSR-BI] CHO cells, DiI-HDL uptake fluorescence, 3 h | inhibition, % at 12.5 µM | 0.96% of 320,000 active | AID 488896;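 active = mean replicate inhibition of at least 70% and a set share of replicates each scoring 70 or more; inconclusive = meets just one of the two criteria; inactive = fails both criteria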
HIF act: HIF pathway transcriptional activation; U2OS HRE-luciferase reporter, luminescence; normalized: DMSO 0%, desferrioxamine 100%; activation, % at 7.5 µM (by protocol); 0.32% of 300,000 active;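 active = mean activation of at least 10% of the iron chelator positive control signal, with at least half of replicates also reaching 10%; inconclusive = mean and replicate majority disagree about reaching 10%; inactive = mean and most replicates under 10%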
DiI quencher: quenches DiI-HDL fluorescence, an SR-BI assay artifact; AC50, µM (series often up to 35 µM); cell-free DiI-HDL fluorescence quenching, 30 min; 20% of 470 active; shares compounds with SR-BI DiI inh;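 active = quenching, a falling signal, with AC50 below a set limit tied to the top valid dose, actives reach about 32 µM in these data; inconclusive = no clear call, values can overlap the other calls; inactive = rising signal, and the rest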
Each line names hits and unclear results; the compound was inactive in the other large screens (follow-up assays come after a bar, where shown).

O=C(Nc1ccc(-c2csc(Nc3ccccc3)n2)cc1)c1cccc(C(F)(F)F)c1	SR-BI DiI inh 114 | DiI quencher 1.5µM
OC1CCN(c2cc(-c3ccccc3)nc3cc(-c4ccc(F)cc4)nn23)CC1	SR-BI DiI inh 72 | DiI quencher inactive
CC(=O)c1cccc(-c2ccnc3c2CC(C(=O)N2CCN(C)CC2)O3)c1 (centres undefined)	none (no result: AHR activator, SR-BI DiI-HDL act, SR-BI DiI inh, HIF act)
c1csc(-c2csc(-c3cccs3)n2)c1	none
CCC(C)NC(=O)CC(C)C (centres undefined)	none
COc1cccc(C2C(C(=O)c3ccc(C)o3)=C(O)C(=O)N2c2cc(C)on2)c1 (centres undefined)	none
O=C(CC(NS(=O)(=O)c1ccc(Cl)cc1)c1ccco1)NCc1cccnc1 (centres undefined)	none
COc1ccc(OCCSc2nnc(-c3cccnc3)n2N)cc1	SR-BI DiI inh 106 | DiI quencher inactive
COc1cc(/C=C\C(=O)NCc2ccc3c(c2)cc(C)n3C)cc(OC)c1OC	SR-BI DiI inh 78 | DiI quencher inactive
CNC(=S)NNc1nncc2ccccc12	none (no result: SR-BI DiI-HDL act, SR-BI DiI inh)
Cc1ccc(S(=O)(=O)N2CCC(C(=O)NCCCN3CCOCC3)CC2)cc1C	none
Cc1ccc(S(=O)(=O)NCc2ccc(C(=O)NCCc3ccc(S(N)(=O)=O)cc3)cc2)cc1	SR-BI DiI inh 92 | DiI quencher inactive
Cc1cccc(N2CCN(C(=O)Cn3cccc3C(=O)c3ccccc3)CC2)c1C	SR-BI DiI inh 73 | DiI quencher inactive
Cc1csc2ncc(C(=O)Nc3ccc4c(c3)OCCO4)c(=O)n12	none
Cc1ccc(-n2nc(C)c3c(C(=O)OCC(=O)N(C)C4CCS(=O)(=O)C4)cc(-c4ccccc4)nc32)cc1 (centres undefined)	SR-BI DiI inh inconclusive | DiI quencher inconclusive
COc1ccc(OC)c2[nH]c(C(=O)N3CCC(C(=O)O)CC3)cc12	SR-BI DiI inh 75 | DiI quencher inactive
CCOC(=O)C(C)(C)Sc1nc2c(cnn2-c2ccc(F)cc2)c(=O)[nH]1	SR-BI DiI inh 77 | DiI quencher inactive
CN(C)S(=O)(=O)c1cccc(NC(=O)c2cc(-c3cccs3)nn2-c2cccc(Cl)c2)c1	none
COc1ccc(CC(=O)OCC(=O)Nc2ccc(OC(F)F)cc2)cc1OC	none (no result: SR-BI DiI-HDL act, HIF act)
COc1cccc(-c2csc(N3CCN(C(=S)Nc4cccc(Cl)c4)CC3)n2)c1	SR-BI DiI inh 79 (no result: HIF act) | DiI quencher inactive
CCOC(=O)N/N=C/c1ccc(OCCSc2ccc(Cl)cc2)c(OC)c1	none
C=CCN1C(=O)N/C(=C/c2ccc(N3CCOCC3)o2)C1=O	none (no result: ABCB6 inh 2, SR-BI DiI-HDL act, GAA850 FXN act, SR-BI DiI inh)
COCCCNc1nc2c(-c3cccc(C)c3)nnn2c2ccccc12	AHR activator 49, SR-BI DiI inh 103 | DiI quencher inactive
CCOC(=O)c1c(C)[nH]c(C)c1C(=O)COC(=O)CCc1ccccc1	none (no result: HIF act)
Oc1c(N=Nc2nn[nH]n2)ccc2ccccc12	none (no result: AHR activator, SR-BI DiI-HDL act, GAA850 FXN act, SR-BI DiI inh, HIF act)
CCN(CC)c1ccc(C=Nc2cccc(S(=O)(=O)N3CCOCC3)c2)c(O)c1	none (no result: HIF act)
CN(C)c1ccc(C#Cc2ccc3cc(CCO)oc(=O)c3c2)cc1	none (no result: HIF act)
Cc1sc(NC(=O)COc2ccccc2)c(C#N)c1-c1ccccc1	none
CCCCC1(CO)C(=O)N(c2ccccc2)N(c2ccccc2)C1=O	none
CN(Cc1cnn(-c2ccccc2)c1)C(=O)C1CCC(=O)N(C2CC2)C1 (centres undefined)	none
Cc1ccc(CCNC(=O)C2CCN(C(=O)c3sccc3-n3cccc3)CC2)cc1	none | DiI quencher inactive
CN(C(=O)COC(=O)c1cccnc1Nc1ccccc1F)C1CCS(=O)(=O)C1 (centres undefined)	none
Cc1ccc(S(=O)(=O)Nc2cc(-c3ccccc3)nn2C)cc1	none (no result: SR-BI DiI-HDL act, SR-BI DiI inh)
COc1cc(/C=N/NC(=O)Cc2csc(C)n2)ccc1OCC(C)C	SR-BI DiI inh 82 | DiI quencher inactive
CCCn1c(=O)[nH]c(=O)c2c1nc(-c1ccc(OC(F)(F)C(F)C(F)(F)F)cc1)n2CCOC (centres undefined)	SR-BI DiI inh 75 | DiI quencher inactive
CC1(C(=O)O)CCN1C(=O)c1ccccc1F (centres undefined)	none (no result: AHR activator, SR-BI DiI-HDL act, SR-BI DiI inh, HIF act)
COc1ccc(NCN2C(=O)C3C4C=CC(C4)C3C2=O)cc1 (centres undefined)	none
Cc1ccc(-c2nn(-c3ccccc3)cc2/C=C/C(=O)OCC(=O)NC2CC2)o1	SR-BI DiI inh 72 | DiI quencher inactive
CCCn1c(CNc2ccccc2O)nc2ccccc21	none
Cc1ccc(NCc2cccc(B(O)O)c2)cc1	none (no result: AHR activator, HIF act)
COc1ccc(Nc2nc(-c3cc4cccc(OC)c4oc3=O)cs2)cc1	none
CCN1CCN(CC(=O)n2c3c(c4ccccc42)CC(C)CC3)CC1 (centres undefined)	none
CCn1cc(C(=O)N2CCc3ccccc32)c(=O)c2cc(S(=O)(=O)N3CCCC3)ccc21	none
Cc1nnsc1C(=O)NNc1ccc(C(C)C)cc1	none
C=CCN(c1ccccc1)S(=O)(=O)c1cccc(C(=O)Nc2ccncc2)c1	none
COc1ccccc1Nc1nc(-c2c(C)[nH]c3ccccc23)cs1	SR-BI DiI inh 72 (no result: HIF act) | DiI quencher 5.6µM
O=S(=O)(c1ccc(-c2nnco2)cc1)N1CCCCC1	none (no result: SR-BI DiI-HDL act, SR-BI DiI inh)
Cc1ccc(OCC(=O)NNC(=O)C2CCN(c3ncnc4sc(C)c(C)c34)CC2)cc1	SR-BI DiI inh 80 | DiI quencher inactive
COC(=O)c1c(C)nc2ccccc2c1C(=O)O	none
CCCC(=O)Nc1ccc(Cl)c(NC(=O)c2cccc(OC)c2)c1	SR-BI DiI inh 78 | DiI quencher inactive
CC(C)[C@H](NC(=O)c1ccco1)C(=O)OCC(=O)c1ccc2c(c1)NC(=O)CO2	none | DiI quencher inactive
CCCC(=O)N1CCc2cc(-c3nc(N)sc3C)ccc21	SR-BI DiI inh 75 | DiI quencher inactive
O=C1C2CCCN2C(=O)N1CCCN1CCN(c2ccc([N+](=O)[O-])cc2)CC1 (centres undefined)	SR-BI DiI inh 94 | DiI quencher inactive
COc1ccc(NC(=O)C2CC(=O)N(c3cccc(C)c3C)C2)cc1 (centres undefined)	none

Assay outcomes (PubChem)
